In ChEMBL document CHEMBL4715825, “Synthesis and biological evaluations of marine oxohexadecenoic acids: PPARα/γ dual agonism and anti-diabetic target gene effects” (Eur J Med Chem, 2018):
Activity calls are given as the source filed them. The calls are words filed in the database; no cut-off is given here.

What was measured:
[1] = biological target: T1, Peroxisome proliferator-activated receptor alpha (Homo sapiens) (UniProt Q07869); assay: Agonist activity at human PPARalpha in 8 day differentiated human SGBS cells assessed as increase in PLIN1 gene expression at 25 uM incubated for 24 hrs by SYBR-green based qPCR analysis; assay type: cell-based
T1 sequence (whole entry): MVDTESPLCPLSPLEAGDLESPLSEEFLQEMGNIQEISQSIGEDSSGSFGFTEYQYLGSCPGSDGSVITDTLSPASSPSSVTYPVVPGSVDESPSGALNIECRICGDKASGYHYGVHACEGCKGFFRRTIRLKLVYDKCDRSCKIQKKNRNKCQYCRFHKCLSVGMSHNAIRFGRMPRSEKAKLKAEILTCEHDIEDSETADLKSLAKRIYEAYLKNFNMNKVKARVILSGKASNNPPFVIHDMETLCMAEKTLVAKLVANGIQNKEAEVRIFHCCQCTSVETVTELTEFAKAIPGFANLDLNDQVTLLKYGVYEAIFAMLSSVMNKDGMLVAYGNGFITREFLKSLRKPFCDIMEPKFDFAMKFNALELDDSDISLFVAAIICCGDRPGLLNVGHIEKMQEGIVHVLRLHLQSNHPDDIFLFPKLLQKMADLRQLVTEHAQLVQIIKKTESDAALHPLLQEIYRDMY
How it was run: (§1)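 SGBS preadipocytes were seeded at passage P6-P8 and grown to confluence. They were differentiated for 4 days in Quickdiff (3FC plus dexamethasone, IBMX and rosiglitazone), then kept in 3FC with medium renewed every fourth day. On day 8, cells were stimulated for 24 h in 3FC with compound:BSA or rosiglitazone. SYBR-green qPCR used gene-specific primers. Data are mean ± SEM of three biological replicates in duplicate.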

[2] = biological target: T2, Peroxisome proliferator-activated receptor gamma (Homo sapiens) (UniProt P37231); assay: Agonist activity at human PPARgamma in 8 day differentiated human SGBS cells assessed as decrease in IL-1 beta gene expression at 25 uM incubated for 24 hrs by SYBR-green based qPCR analysis; assay type: cell-based; conditions: filed as agonist
T2 sequence (whole entry): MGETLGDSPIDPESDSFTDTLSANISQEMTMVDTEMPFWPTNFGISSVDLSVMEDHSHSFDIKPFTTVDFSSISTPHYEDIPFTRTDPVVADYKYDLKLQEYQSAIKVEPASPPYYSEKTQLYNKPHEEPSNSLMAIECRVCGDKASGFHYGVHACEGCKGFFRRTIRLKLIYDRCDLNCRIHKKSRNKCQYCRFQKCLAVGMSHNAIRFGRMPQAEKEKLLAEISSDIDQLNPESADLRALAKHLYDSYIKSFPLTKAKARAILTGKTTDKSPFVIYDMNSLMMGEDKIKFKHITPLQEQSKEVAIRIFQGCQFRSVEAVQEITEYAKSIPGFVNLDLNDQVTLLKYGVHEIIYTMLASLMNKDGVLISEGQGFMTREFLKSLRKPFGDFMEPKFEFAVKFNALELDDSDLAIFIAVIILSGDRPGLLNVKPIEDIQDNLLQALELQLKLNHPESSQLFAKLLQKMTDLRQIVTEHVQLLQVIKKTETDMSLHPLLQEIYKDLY

[3] = biological target: T3, Peroxisome proliferator-activated receptor alpha (Homo sapiens, UniProt Q07869); assay: Agonist activity at recombinant human PPARalpha LBD (168 to 468 residues) expressed in African green monkey COS-1 cells incubated for 18 hrs by luciferase reporter gene assay; assay type: cell-based
T3 sequence (Q07869 whole entry): T1 sequence (whole entry)
How it was run: (§2)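 Transient Gal4 one-hybrid assay in COS-1 cells (7×10^4 per well), transfected 24 h after seeding. Plasmids were Gal4-DBD fused to the human nuclear receptor LBD, a 5×UAS-SV40 luciferase reporter and pRL-CMV Renilla control. Ligand in DMSO (final 0.1%) was added 5 h post-transfection. Dual-luciferase activity was read after 18 h, expressed as RLU, from three biological replicates in quadruplicate.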

[4] = biological target: T4, Oxysterols receptor LXR-beta (Homo sapiens) (UniProt P55055); assay: Agonist activity at recombinant human LXRbeta LBD (155 to 461 residues) expressed in African green monkey COS-1 cells at 25 to 50 uM incubated for 18 hrs by luciferase reporter gene assay; assay type: cell-based; conditions: dose 25-50 µM; how it was run: as §2
T4 sequence (whole entry): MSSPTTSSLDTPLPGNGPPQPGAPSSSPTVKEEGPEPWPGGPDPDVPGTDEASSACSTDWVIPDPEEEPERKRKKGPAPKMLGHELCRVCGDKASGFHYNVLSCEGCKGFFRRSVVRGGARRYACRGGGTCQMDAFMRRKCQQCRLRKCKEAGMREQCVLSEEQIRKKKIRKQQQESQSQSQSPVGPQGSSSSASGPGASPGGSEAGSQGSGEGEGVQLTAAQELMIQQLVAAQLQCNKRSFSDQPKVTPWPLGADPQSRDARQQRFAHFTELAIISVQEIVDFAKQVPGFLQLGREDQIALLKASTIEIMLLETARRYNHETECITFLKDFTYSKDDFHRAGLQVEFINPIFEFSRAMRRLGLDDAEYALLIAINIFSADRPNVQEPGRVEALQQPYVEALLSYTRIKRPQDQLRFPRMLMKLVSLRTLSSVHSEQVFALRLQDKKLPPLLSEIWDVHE

[5] = system: COS-1; assay: Agonist activity at recombinant full length human PPARalpha/gamma/RXRalpha expressed in African green monkey COS-1 cells assessed as induction of CPT1A driven luciferase reporter activity at 25 uM incubated for 18 hrs by dual luciferase reporter gene assay; assay type: cell-based; conditions: filed as agonist
How it was run: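 COS-1 cells were kept in DMEM/10% FBS at 37 °C, 5% CO2, and seeded at 7×10^4 per well. After 24 h they were lipofected with full-length PPAR and RXR expression plasmids, a PLIN1- or CPT1A-driven luciferase reporter and pRL-CMV Renilla control. Compound in DMSO (final 0.1%) was added 5 h later. After 18 h, cells were lysed for Dual-Luciferase readout. Three biological replicates were run in quadruplicate.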

[6] = system: SGBS; assay: Induction of adipogenesis in 8 day differentiated human SGBS cells assessed as increase in FABP4 mRNA expression at 25 uM measured upto 12 days by qRT-PCR analysis; assay type: functional, cell-based; conditions: time day <=12
How it was run: (§3)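 SGBS cells were grown to confluence (day 0). Quickdiff medium was supplemented with compound or rosiglitazone for 4 days, followed by 3FC medium. DMSO or DMSO:BSA served as control. RNA was harvested on days 0, 4, 8 and 12, and expression was measured by SYBR-green qPCR. Data are mean ± SEM of at least three biological replicates in duplicate.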

[7] = system: SGBS; assay: Induction of adipogenesis in 8 day differentiated human SGBS cells assessed as increase in CEBPA mRNA expression at 25 uM measured upto 12 days by qRT-PCR analysis; assay type: functional, cell-based; conditions: time day <=12; how it was run: as §3
[8] = biological target: T2, Peroxisome proliferator-activated receptor gamma (Homo sapiens); assay: Agonist activity at human PPARgamma in 8 day differentiated human SGBS cells assessed as increase in ADIPOQ gene expression at 25 uM incubated for 24 hrs by SYBR-green based qPCR analysis; assay type: cell-based; conditions: filed as agonist; how it was run: as §1
[9] = system: SGBS; assay: Induction of adipogenesis in 8 day differentiated human SGBS cells assessed as increase in PPARG mRNA expression at 25 uM measured upto 12 days by qRT-PCR analysis; assay type: functional, cell-based; conditions: time day <=12; how it was run: as §3
[10] = biological target: T1, Peroxisome proliferator-activated receptor alpha (Homo sapiens); assay: Agonist activity at recombinant human PPARalpha LBD (168 to 468 residues) expressed in African green monkey COS-1 cells at 25 to 50 uM incubated for 18 hrs by luciferase reporter gene assay; assay type: cell-based; conditions: filed as agonist, dose 25-50 µM; how it was run: as §2

Compound | Activity [1] | Activity [2] | EC50 [3] [µM] | Activity [4] | Activity [5] | Activity [6] | Activity [7] | Activity [8] | Activity [9] | Activity [10]
CCCCC/C=C/C(=O)CCCCCCCC(=O)O | inactive | Active | 26 | inactive | Active | Active | Active | Active | Active | Active
CCCCCCCC(=O)/C=C/CCCCCC(=O)O | inactive | Active | 20 | inactive | Active | Active | Active | Active | Active | Active
